Reference: paper PMC11550832 (Nature Communications, 2024)
Blank lines part the entries; values can stand above or below the molecule they belong to.

Columns and labels:
4T1 cells [1] = experiment: Intracellular distribution of internalized TPM2 and TPM3; assay type: cell-based, mouse; details: 50 μM, 4, 24 and 48 h, LysoTracker, CLSM
Zeta potential by DLS = assay type: physicochemical; details: 200 μM, mean n = 3
[2] = molecular target: T1, human PD-L1 recombinant protein (Homo sapiens, UniProt Q9NZQ7); experiment: PD-L1-induced fibrillar transformation in aqueous solution; assay type: biochemical; details: 24 h incubation
T1 sequence (Q9NZQ7 19-239 limits assumed): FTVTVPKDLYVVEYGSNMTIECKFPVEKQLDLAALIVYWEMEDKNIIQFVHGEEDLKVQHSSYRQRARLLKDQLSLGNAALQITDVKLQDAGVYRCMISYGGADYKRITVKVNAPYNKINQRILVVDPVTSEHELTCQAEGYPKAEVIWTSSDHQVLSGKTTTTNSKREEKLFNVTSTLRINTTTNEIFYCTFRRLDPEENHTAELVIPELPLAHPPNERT
How it was run: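 Recombinant human PD-L1 was added to 50 μM nanoparticle solution at molar ratios of 1:100, 1:500, 1:1000, 1:2000 and 1:5000. Mixtures were incubated 0.5 h, 4 h and 24 h, then prepared for TEM to view morphology change.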

Particle size by DLS = assay type: physicochemical; details: aqueous solution, 200 μM
[3] = Critical aggregation concentration; assay type: physicochemical; details: pyrene probe, I1 (373 nm)/I3 (384 nm), 0.01-50 μM, 37 °C for 2 h, fluorescence
How it was run: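 Pyrene fluorescence was excited at 335 nm and emission recorded. The I1 (373 nm)/I3 (384 nm) intensity ratio was used to derive the critical aggregation concentration.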

[4] = system: 4T1 cells co-cultured with activated CD8+ T cells; experiment: Killing effect of activated CD8+ T cells on treated 4T1 cells; assay type: cell-based, mouse; details: co-culture of 4T1 and activated CD8+ T cells
How it was run: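 Splenic mouse CD8⁺ T cells were expanded with IL-2 and activated with anti-CD3/CD28 beads. 4T1 cells were pretreated 4 h with test compound or anti-PD-L1 antibody (68 nM), washed, then co-cultured with T cells (1:10) for 24 h. T cells alone on 4T1 served as control. Read-outs: CCK-8 viability (6 × 10³ cells/well) or calcein-AM staining, 20 min (2 × 10⁴ cells/well).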

SKBR-3 cells [5] = experiment: Cellular distribution of peptide nanoparticles; assay type: cell-based, human; details: SKBR-3, 50 μM, 4 h
PD-L1 on 4T1 cells = PD-L1 on 4T1 cells (Mus musculus, UniProt Q9EP73); experiment: Surface PD-L1 level after treatment; assay type: cell-based; details: 4T1, nanoparticles 50 μM or antibody 68 nM, 4 h, flow cytometry
Sequence of PD-L1 on 4T1 cells (Q9EP73 19-290): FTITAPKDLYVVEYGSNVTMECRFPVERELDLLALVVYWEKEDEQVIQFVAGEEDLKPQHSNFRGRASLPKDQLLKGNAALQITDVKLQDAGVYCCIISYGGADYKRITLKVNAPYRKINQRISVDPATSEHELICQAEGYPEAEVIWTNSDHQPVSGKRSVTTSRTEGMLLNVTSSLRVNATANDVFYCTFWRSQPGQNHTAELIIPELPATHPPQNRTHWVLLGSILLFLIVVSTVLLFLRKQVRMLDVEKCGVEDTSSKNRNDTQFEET
How it was run: (§1)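 Cells were washed and moved to medium without FBS or penicillin/streptomycin. They were treated 4 h at 37 °C, 5% CO₂ with nanoparticles (50 μM) or anti-PD-L1 antibody (68 nM). Surface PD-L1 was stained 15 min at 4 °C with BV421 antibody (1:200), anti-human for SKBR-3 and anti-mouse for 4T1. Cells were PBS-washed three times and analysed by flow cytometry.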

4T1 cells [6] = experiment: Cellular distribution of peptide nanoparticles; assay type: cell-based, mouse; details: 4T1, 50 μM, 4 h
LLC cells = experiment: Cytotoxicity, CCK-8; assay type: cell-based, mouse; details: CCK-8, 24 h, 1-200 μM, TPM1 finding at 100 μM or 200 μM
How it was run: (§2)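 Cells at 8 × 10³ per well were exposed to 1, 10, 50, 100 and 200 μM nanoparticles in DMEM, RPMI-1640 or McCoy's 5A complete medium for 24 h. CCK-8 was added for a further 2 h and OD450 read. Viability (%) = [(treated − blank)/(control − blank)] × 100.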

mice bearing 4T1 tumour = experiment: Bio-distribution, ex vivo fluorescence imaging; assay type: in vivo, mouse; details: single i.v. 13 mg/kg, 4T1 tumour mice, post-injection
How it was run: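 Female Balb/c mice (6–8 weeks) carrying subcutaneous 4T1 tumours (1 × 10⁶ cells, right flank) got a single tail-vein dose of 13 mg/kg nanoparticle. n = 3 per group per time point. Tumour, heart, liver, spleen, lung, kidney, intestine and muscle were harvested at 2, 4, 6, 8, 10, 24, 48, 72 and 168 h post-injection and imaged ex vivo by fluorescence.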

[7] = molecular target: PD-L1 on the membrane of SKBR-3 cells (Homo sapiens, UniProt Q9NZQ7); experiment: Co-location of nanoparticles and PD-L1 on cell membrane; assay type: cell-based; details: SKBR-3, 4 h, FITC immunofluorescence
Sequence of PD-L1 on the membrane of SKBR-3 cells (Q9NZQ7 19-290): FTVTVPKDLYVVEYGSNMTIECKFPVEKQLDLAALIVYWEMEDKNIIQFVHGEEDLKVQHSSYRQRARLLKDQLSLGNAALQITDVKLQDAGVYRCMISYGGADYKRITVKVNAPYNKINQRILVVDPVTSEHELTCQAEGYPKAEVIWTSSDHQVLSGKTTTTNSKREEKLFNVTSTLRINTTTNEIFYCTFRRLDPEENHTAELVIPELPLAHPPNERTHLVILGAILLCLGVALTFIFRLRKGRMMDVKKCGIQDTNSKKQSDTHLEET
How it was run: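 PD-L1 on cells was immunostained with a FITC-labelled goat anti-mouse secondary (1:1000, 1 h, room temperature) after PBS washes. Nuclei were stained with DAPI and cells imaged by confocal microscopy. Co-localization with the nanoparticle signal was quantified computationally.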

4T1 cells [8] = experiment: Cytotoxicity, CCK-8; assay type: cell-based, mouse; details: 4T1, CCK-8, 24 h, 1-200 μM; TPM1 finding at 100 μM or 200 μM
How it was run: as §2

[9] = molecular target: T1, human PD-L1 recombinant protein; experiment: CD and FTIR spectroscopy of β-sheet formation; assay type: biochemical; details: human PD-L1, 24 h, 50 μM, ratio 1000:1
How it was run: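 Nanoparticles were incubated with or without recombinant human PD-L1. β-sheet formation was then detected by CD spectroscopy, with FTIR alongside.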

PD-L1 on SKBR-3 cells = PD-L1 on SKBR-3 cells (Homo sapiens, UniProt Q9NZQ7); experiment: Surface PD-L1 level after treatment; assay type: cell-based; details: SKBR-3, nanoparticles 50 μM or antibody 68 nM, 4 h, flow cytometry
Sequence of PD-L1 on SKBR-3 cells (Q9NZQ7 19-290): as above
How it was run: as §1

HFF cells = experiment: Cytotoxicity, CCK-8; assay type: cell-based, human; details: CCK-8, 24 h, 1, 10, 50, 100 and 200 μM, n = 5
How it was run: as §2

[10] = system: mice bearing 4T1 breast cancer; experiment: In vivo inflammatory effect, serum TNF, IL-6, IL-1β ELISA; parameters: species or system mouse; details: 21 days after a single dose, 4T1 tumour mice, n = 5
How it was run: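 Serum was taken from 4T1 tumour-bearing mice (n = 5 per group) 21 days after a single dose. Arms: PBS 200 μL i.v., nanoparticles 13 mg/kg via tail vein, anti-PD-L1 antibody 5 mg/kg. TNF, IL-6 and IL-1β were measured by ELISA.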

[11] = TEM morphology of nanoparticles; assay type: physicochemical; details: 50 μM, uranyl acetate stain
How it was run: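 A 50 μM nanoparticle solution was dried on holey-carbon copper grids and stained with 2% uranyl acetate for 3 min. Grids were imaged by TEM at 120 kV.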

SKBR-3 cells [12] = experiment: Cytotoxicity, CCK-8; assay type: cell-based, human; details: SKBR-3, CCK-8, 24 h, 1-200 μM; TPM1 finding at 100 μM or 200 μM
How it was run: as §2

PD-L1 in SKBR-3 cells = experiment: Upregulation of PD-L1 induced by IFN-γ; assay type: cell-based, human; details: SKBR-3, 100 ng/mL, 24 h
How it was run: (§3)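 Recombinant human IFN-γ (100 ng/mL) added to complete medium of SKBR-3 cells for 24 h. Western blot: cells PBS-washed three times, lysed on ice in RIPA buffer with 1% protease inhibitor, spun 13523 × g, 3 min, 4 °C; band density quantified. Flow cytometry: PBS-washed cells stained with BV421-labelled human anti-PD-L1 (1:200), 15 min, 4 °C, washed thrice.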

PD-L1 in 4T1 cells = experiment: Upregulation of PD-L1 induced by IFN-γ; assay type: cell-based, mouse; details: 4T1, 100 ng/mL, 24 h
How it was run: as §3, with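 “4T1 cells received mouse” for “Recombinant human”, “in” for “added to”, “medium” for “medium of SKBR-3 cells”, “mouse” for “human”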

fate of internalized nanoparticles (4T1 cells [1]): predominately degraded in lysosomes
zeta potential of initial nanoparticles (Zeta potential by DLS): +19.6 mV
morphology after incubation with PD-L1 proteins (TEM) [2]: no noticeable change in morphology
diameter of nanoparticles (DLS) (Particle size by DLS): ~ 19 nm
critical aggregation concentration (CAC) [3]: 9.8 µM
change in PD-L1 expression levels before and after incubation (PD-L1 on 4T1 cells): no significant changes
time of peak fluorescence intensity in the tumour (mice bearing 4T1 tumour; ex vivo imaging): 24 h
fluorescent signals in the tumour remained until (mice bearing 4T1 tumour): 48 h
co-localization with PD-L1 on cell membrane [7]: No apparent co-localization
CD signals after incubation with PD-L1 protein [9]: No such change
change in PD-L1 expression levels before and after incubation (PD-L1 on SKBR-3 cells): no significant changes
serum TNF, IL-6 and IL-1β versus PBS and other groups [10]: no significant difference
morphology of nanoparticles (TEM) [11]: spherical structure
Molecule: Ac-K(Ce6)-GGAAK-SGQYASYHCWCWRDPGRSGGSK [TPM2]
effect on T cell activity [4]: no effect
location of Ce6 red fluorescence signals (CLSM) (SKBR-3 cells [5]): inside cells rather than on the cell membranes
location of Ce6 red fluorescence signals (CLSM) (4T1 cells [6]): inside cells rather than on the cell membranes
cytotoxicity (LLC cells): No cytotoxicity
cytotoxicity (4T1 cells [8]): No cytotoxicity
cytotoxicity (HFF cells): no apparent cytotoxicity
cytotoxicity (SKBR-3 cells [12]): No cytotoxicity

B1: IFN-γ: human or mouse IFN-γ (PeproTech), 100 ng/mL, used to upregulate PD-L1 expression (protein, UniProt P01579 24-161, looked up)
Interferon gamma: QDPYVKEAENLKKYFNAGHSDVADNGTLFLGILKNWKEESDRKIMQSQIVSFYFKLFKNFKDDQSIQKSVETIKEDMNVKFFNSNKKKRDDFEKLTNYSVTDLNVQRKAIHELIQVMAELSPAAKTGKRKRSQMLFRG
PD-L1 expression after IFN-γ treatment (PD-L1 in SKBR-3 cells): increased PD-L1 expression
PD-L1 expression after IFN-γ treatment (PD-L1 in 4T1 cells): increased PD-L1 expression
